The values that follow come from ChEMBL document CHEMBL3352295, “Neuroprotective Xanthones from the Root Bark of Cudrania tricuspidata” (J Nat Prod, 2014).

As a reminder, the EC50 is the concentration needed to bring the measured effect to its halfway point.

One experiment has as its system SH-SY5Y. Put plainly: Ratio of curcumin EC50 to compound EC50 for neuroprotective activity against 6-hydroxydopamine-induced human SH-SY5Y cell death after 24 hrs by MTT assay. The experiment is classed as functional. In outline:
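SH-SY5Y cells seeded at 2 × 10^4 cells/well and grown 24 h. Cells then received 100 μM 6-OHDA together with test samples at ≥4 concentrations for a further 24 h. Viability was read by MTT (0.5 mg/mL in PBS, 37 °C, 4 h), with formazan dissolved in DMSO and read at 540 nm. EC50 (half-maximal protection) was taken from semilog plots, triplicate, mean ± SD. Curcumin was the reference.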
Background: Formazan colour is commonly taken as a measure of viable cells.
`C=CC(C)(C)c1c(O)cc(O)c2c(=O)c3ccc(O)c(OC)c3oc12`: the “Ratio EC50” value turned out to be 7.

As to `C=CC(C)(C)c1c(O)cc(O)c2c(=O)c3c(cc(O)c4oc(C(=C)C)cc43)oc12`, the “Ratio EC50” value was 7.

Test system in the next experiment: not listed separately
The experiment can be described thus: Neuroprotective activity against 6-hydroxydopamine-induced human SH-SY5Y cell death after 24 hrs by MTT assay. The experiment is classed as functional, cell-based. The essentials: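 SH-SY5Y cells seeded at 2 × 10^4 cells/well, grown 24 h, then exposed to 100 μM 6-OHDA together with test compounds (at least four concentrations) for 24 h. Viability by MTT (0.5 mg/mL in PBS, 37 °C, 4 h), formazan dissolved in DMSO, absorbance 540 nm. EC50 = half-maximal protection, from semilog concentration–effect plot; triplicate, mean ± SD; curcumin positive control.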
As to `CC1Oc2cc3oc4c5c(c(O)cc4c(=O)c3c(O)c2C1(C)C)OC(C)(C)C(O)C5` (stereo not given), the EC50 was found to be 2.2 µM.

`C=CC(C)(C)c1c(O)cc(O)c2c(=O)c3c(CC(=O)C(=C)C)c(OC)c(O)cc3oc12`: a half-maximal response (EC50) required 7.2 µM.

`CC(C)=CCc1c2c(c(O)c3c(=O)c4ccc(O)c(O)c4oc13)C(C)(C)C(C)O2` (stereo not given) came in with an EC50 of 3 µM.

Turning to `C=CC(C)(C)c1c(O)cc(O)c2c(=O)c3ccc(O)c(OC)c3oc12`, the EC50 came to 0.7 µM.

For the compound `CC(C)=CCc1c(O)c(O)cc2c(=O)c3c4c(c(O)cc3oc12)C(C)(C)C(C)O4` (stereo not given), the EC50 was 2.4 µM.

`COc1cc(/C=C/C(=O)CC(=O)/C=C/c2ccc(O)c(OC)c2)ccc1O` [CURCUMIN] yielded an EC50 of 6 µM.

`CC1(C)C=Cc2c(cc(O)c3c(=O)c4cccc(O)c4oc23)O1`: the EC50 was found to be 5.1 µM.

Turning to `C=CC(C)(C)c1c(O)cc2oc3c(CC=C(C)C)c(O)c(O)cc3c(=O)c2c1O` [CUDRAXANTHONE L], a half-maximal response (EC50) required 8.2 µM.

`CC1(C)C=Cc2c(cc(O)c3c(=O)c4c5c(ccc4oc23)OC(C)(C)C=C5)O1` returned an EC50 of 4.5 µM.

`C=CC(C)(C)c1c(O)cc(O)c2c(=O)c3c(CC(O)C(=C)C)c(O)c(O)cc3oc12` (stereo not given) came in with an EC50 of 16.6 µM.

`CC1(C)C=Cc2c(cc(O)c3c(=O)c4cc(O)ccc4oc23)O1` [NIGROLINEAXANTHONE F]: the EC50 was 15.5 µM.

Turning to `C=CC(C)(C)c1c(OC)cc(O)c2c(=O)c3c(CC(O)C(=C)C)c(O)c(O)cc3oc12` (stereo not given), the midpoint of the response, the EC50, lay at 2.3 µM.

The compound `C=CC(C)(C)c1c(O)cc(O)c2c(=O)c3c(cc(O)c4oc(C(=C)C)cc43)oc12` returned an EC50 of 0.8 µM.
